Source: ChEMBL document CHEMBL1629635, “Effect of DNase and antibiotics on biofilm characteristics” (2009)
Values after ≈ are worked out from the molar mass of the structure shown. Active and inactive are the calls of the source. No cut-off for these calls is given here.

Key:
[1] = tested on: Acinetobacter baumannii; test: Antimicrobial activity against Acinetobacter baumannii VT 126 by broth microdilution method; type: functional
Outline: (§1)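 MICs by broth microdilution following CLSI guidelines, in cation-adjusted Mueller-Hinton broth or Haemophilus test medium broth. Cultures were grown at 37°C without shaking.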

[2] = tested on: Haemophilus influenzae; test: Antimicrobial activity against Haemophilus influenzae VT450-2006 by broth microdilution method; type: functional; outline: as §1
[3] = tested on: Klebsiella pneumoniae; test: Antimicrobial activity against Klebsiella pneumoniae VT 1367 by broth microdilution method; type: functional; outline: as §1
[4] = tested on: Escherichia coli; test: Antimicrobial activity against Escherichia coli ATCC 25922 by broth microdilution method; type: functional; outline: as §1
[5] = tested on: Pseudomonas aeruginosa; test: Antimicrobial activity against Pseudomonas aeruginosa ATCC 27853 by broth microdilution method; type: functional; outline: as §1
[6] = tested on: Staphylococcus aureus; test: Antimicrobial activity against Staphylococcus aureus ATCC 29213 by broth microdilution method; type: functional; outline: as §1
[7] = tested on: Streptococcus pyogenes; test: Antimicrobial activity against Streptococcus pyogenes VT 59 by broth microdilution method; type: functional; outline: as §1
[8] = tested on: Acinetobacter baumannii; test: Bactericidal activity against Acinetobacter baumannii VT 126 assessed as eradication of pre-formed biofilm at 1 to 10 times MIC after 24 hrs; type: functional, organism-based
Outline: (§2)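 Biofilms were grown 24 h at 37°C in 96-well plates from a 24-h broth culture (inoculum 7.53 ± 0.22 log10 CFU/ml). […] Read-out was crystal-violet biomass (OD570) and CFU by serial dilution plating.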

[9] = tested on: Haemophilus influenzae; test: Bactericidal activity against Haemophilus influenzae VT450-2006 assessed as eradication of pre-formed biofilm at 1 to 10 times MIC after 24 hrs; type: functional, organism-based; outline: as §2
[10] = tested on: Klebsiella pneumoniae; test: Bactericidal activity against Klebsiella pneumoniae VT 1367 assessed as eradication of pre-formed biofilm at 1 to 10 times MIC after 24 hrs; type: functional, organism-based; outline: as §2
[11] = tested on: Escherichia coli; test: Bactericidal activity against Escherichia coli ATCC 25922 assessed as eradication of pre-formed biofilm at 1 to 10 times MIC after 24 hrs; type: functional, organism-based; outline: as §2
[12] = tested on: Pseudomonas aeruginosa; test: Bactericidal activity against Pseudomonas aeruginosa ATCC 27853 assessed as eradication of pre-formed biofilm at 1 to 10 times MIC after 24 hrs; type: functional, organism-based; outline: as §2
[13] = tested on: Staphylococcus aureus; test: Bactericidal activity against Staphylococcus aureus ATCC 29213 assessed as eradication of pre-formed biofilm at 1 to 10 times MIC after 24 hrs by serial dilution; type: functional, organism-based; outline: as §2
[14] = tested on: Streptococcus pyogenes; test: Bactericidal activity against Streptococcus pyogenes VT 59 assessed as eradication of pre-formed biofilm at 1 to 10 times MIC after 24 hrs; type: functional, organism-based; outline: as §2
[15] = tested on: Acinetobacter baumannii; test: Bactericidal activity against Acinetobacter baumannii VT 126 assessed as eradication of pre-formed biofilm at 50 times MIC after 24 hrs by serial dilution; type: functional
Outline: (§3)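 Preformed 24-h biofilms in 96-well plates got antibiotic at 50 times MIC, DNase I at 5 μg/ml, or both, for 24 h at 37°C. Wells were scraped into 1.0 ml of 0.15 M phosphate buffer pH 7.2, serially diluted and plated; result is log10 CFU/well. Mean ± SEM of three independent experiments, counts done in triplicate.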

[16] = tested on: Haemophilus influenzae; test: Bactericidal activity against Haemophilus influenzae VT450-2006 assessed as eradication of pre-formed biofilm at 50 times MIC after 24 hrs by serial dilution; type: functional; outline: as §3
[17] = tested on: Klebsiella pneumoniae; test: Bactericidal activity against Klebsiella pneumoniae VT 1367 assessed as eradication of pre-formed biofilm at 50 times MIC after 24 hrs by serial dilution; type: functional; outline: as §3
[18] = tested on: Escherichia coli; test: Bactericidal activity against Escherichia coli ATCC 25922 assessed as eradication of pre-formed biofilm at 50 times MIC after 24 hrs by serial dilution; type: functional; outline: as §3
[19] = tested on: Pseudomonas aeruginosa; test: Bactericidal activity against Pseudomonas aeruginosa ATCC 27853 assessed as eradication of pre-formed biofilm at 50 times MIC after 24 hrs by serial dilution; type: functional; outline: as §3
[20] = tested on: Staphylococcus aureus; test: Bactericidal activity against Staphylococcus aureus ATCC 29213 assessed as eradication of pre-formed biofilm at 50 times MIC after 24 hrs by serial dilution; type: functional; outline: as §3
[21] = tested on: Streptococcus pyogenes; test: Bactericidal activity against Streptococcus pyogenes VT 59 assessed as eradication of pre-formed biofilm at 50 times MIC after 24 hrs by serial dilution; type: functional; outline: as §3
[22] = tested on: Staphylococcus aureus; test: Bactericidal activity against Staphylococcus aureus ATCC 29213 assessed as eradication of pre-formed biofilm at 50 times MIC after 24 hrs; type: functional
Outline: (§4)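 24-h, 37°C 96-well biofilms were washed three times with 0.15 M phosphate buffer pH 7.2. They were treated 24 h at 37°C with antibiotic at 50 times MIC, alone or with DNase I at 5 μg/ml, in medium. Biomass: 0.1% crystal violet for 30 min at room temperature, water washes, ethanol-acetone (80:20) solubilization, absorbance at 570 nm.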

[23] = tested on: Streptococcus pyogenes; test: Bactericidal activity against Streptococcus pyogenes VT 59 assessed as eradication of pre-formed biofilm at 50 times MIC after 24 hrs; type: functional; outline: as §4
[24] = tested on: Acinetobacter baumannii; test: Bactericidal activity against Acinetobacter baumannii VT 126 assessed as eradication of pre-formed biofilm at 50 times MIC after 24 hrs; type: functional; outline: as §4
[25] = tested on: Haemophilus influenzae; test: Bactericidal activity against Haemophilus influenzae VT450-2006 assessed as eradication of pre-formed biofilm at 50 times MIC after 24 hrs; type: functional; outline: as §4
[26] = tested on: Klebsiella pneumoniae; test: Bactericidal activity against Klebsiella pneumoniae VT 1367 assessed as eradication of pre-formed biofilm at 50 times MIC after 24 hrs; type: functional; outline: as §4
[27] = tested on: Escherichia coli; test: Bactericidal activity against Escherichia coli ATCC 25922 assessed as eradication of pre-formed biofilm at 50 times MIC after 24 hrs; type: functional; outline: as §4
[28] = tested on: Pseudomonas aeruginosa; test: Bactericidal activity against Pseudomonas aeruginosa ATCC 27853 assessed as eradication of pre-formed biofilm at 50 times MIC after 24 hrs; type: functional; outline: as §4

Structure (SMILES) | MIC [1] [µg/mL] | MIC [2] [µg/mL] | MIC [3] [µg/mL] | MIC [4] [µg/mL] | MIC [5] [µg/mL] | MIC [6] [µg/mL] | MIC [7] [µg/mL] | inhibition [8] | inhibition [9] | inhibition [10] | inhibition [11] | inhibition [12] | inhibition [13] | inhibition [14] | log10cfu [15] | log10cfu [16] | log10cfu [17] | log10cfu [18] | log10cfu [20] | log10cfu [21] | further results
C[C@H]1COc2c(N3CCN(C)CC3)c(F)cc3c(=O)c(C(=O)O)cn1c23.C[C@H]1COc2c(N3CCN(C)CC3)c(F)cc3c(=O)c(C(=O)O)cn1c23.O [LEVOFLOXACIN] | 8 | 0.07 | 0.15 | 0.035 | 0.6 | 0.3 | 0.5 | inactive | inactive | inactive | inactive | inactive | inactive | inactive | 8.26 | 8.25 | 8.62 | 8.46 | 7.39 | 6.39 | log10cfu [19]: 8.69; inhibition (INH) [22]: 10%; inhibition (INH) [23]: 10%; inhibition (INH) [24]: 10%; inhibition (INH) [25]: 10%; inhibition (INH) [26]: 10%; inhibition (INH) [27]: 10%; inhibition (INH) [28]: 10%
CO/N=C(\C(=O)N[C@@H]1C(=O)N2C(C(=O)O)=C(COC(C)=O)CS[C@H]12)c1csc(N)n1 [CEFOTAXIME] | 1.5 (≈ 3.29 µM) | 0.16 (≈ 0.351 µM) | 0.06 (≈ 0.132 µM) | 1.5 (≈ 3.29 µM) | 64 (≈ 141 µM) | 3.8 (≈ 8.34 µM) | 0.03 (≈ 0.0659 µM) | inactive | inactive | inactive | inactive | inactive | inactive | inactive | 8.32 | 8.45 | 8.54 | 8.66 | 9.67 | 8.2 | log10cfu [19]: 8.68; inhibition (INH) [27]: 10%; inhibition (INH) [28]: 10%
CC[C@H]1OC(=O)[C@H](C)[C@@H](O[C@H]2C[C@@](C)(OC)[C@@H](O)[C@H](C)O2)[C@H](C)[C@@H](O[C@@H]2O[C@H](C)C[C@H](N(C)C)[C@H]2O)[C@](C)(O)C[C@@H](C)CN(C)[C@H](C)[C@@H](O)[C@]1(C)O [AZITHROMYCIN] | – | 1 (≈ 1.34 µM) | – | – | – | 0.3 (≈ 0.401 µM) | 0.25 (≈ 0.334 µM) | inactive | inactive | inactive | inactive | inactive | inactive | inactive | – | 8.14 | – | – | 9.75 | 8.24 | inhibition (INH) [23]: 20%
CC1(C)S[C@@H]2[C@H](NC(=O)[C@H](N)c3ccccc3)C(=O)N2[C@H]1C(=O)O [AMPICILLIN] | 50 (≈ 143 µM) | 0.5 (≈ 1.43 µM) | 64 (≈ 183 µM) | 16 (≈ 45.8 µM) | 128 (≈ 366 µM) | 0.025 (≈ 0.0715 µM) | 0.25 (≈ 0.715 µM) | inactive | inactive | inactive | inactive | inactive | inactive | inactive | 8.29 | 8.44 | 8.33 | 8.55 | 9.51 | 8.16 | log10cfu [19]: 8.62; inhibition (INH) [27]: 10%; inhibition (INH) [28]: 10%
CO[C@H]1/C=C/O[C@@]2(C)Oc3c(C)c(O)c4c(O)c(c(/C=N/N5CCN(C)CC5)c(O)c4c3C2=O)NC(=O)/C(C)=C\C=C\[C@H](C)[C@H](O)[C@@H](C)[C@@H](O)[C@@H](C)[C@H](OC(C)=O)[C@@H]1C [RIFAMPIN] | 8 (≈ 9.72 µM) | 0.8 (≈ 0.972 µM) | 16 (≈ 19.4 µM) | 8 (≈ 9.72 µM) | 16 (≈ 19.4 µM) | 0.25 (≈ 0.304 µM) | 0.25 (≈ 0.304 µM) | inactive | inactive | inactive | inactive | inactive | inactive | inactive | 8.15 | 8.14 | 8.5 | 8.58 | 7.5 | 6.44 | log10cfu [19]: 8.56; inhibition (INH) [22]: 10%; inhibition (INH) [23]: 10%; inhibition (INH) [24]: 10%; inhibition (INH) [25]: 10%; inhibition (INH) [26]: 10%; inhibition (INH) [27]: 10%; inhibition (INH) [28]: 10%
